Converted amounts (≈) assume the structure as drawn.
Columns and labels:
[1] = tested on: Bacillus subtilis; assay: Decrease in yxeM gene expression in Bacillus subtilis W168 by microarray analysis; format: functional
How it was run: (§1)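 W168 grown in Ca2+-supplemented Mueller-Hinton broth at 37°C to OD600 0.4, split, and one half exposed to 1 μg/ml daptomycin for 20 min. Total RNA from three biological replicates; cDNA labeled with Alexa Fluor 555/647 and co-hybridized at 42°C for 16–18 h. Genes with summed intensity <20 or SD > mean were dropped. Fold change is treated/untreated signal, from ≥6 spot measurements.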

[2] = tested on: Bacillus subtilis; assay: Decrease in hutM gene expression in Bacillus subtilis W168 by microarray analysis; format: functional; how it was run: as §1
[3] = tested on: Bacillus subtilis; assay: Antibacterial activity against liaIHGFSR gene-deficient Bacillus subtilis W168 mutant by liquid growth inhibition assay; format: functional
How it was run: (§2)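 Daptomycin MIC by liquid growth inhibition. Overnight cultures diluted 1:100, grown to mid-log, rediluted to 5 × 10^5 CFU/ml in Mueller-Hinton broth with 50 mg/liter Ca2+. At least 10 concentrations near the predicted MIC, plus a no-drug control, added at start; 200 μl. OD600 read every 20 min for 24 h at 37°C with shaking. Inhibition: 24 h OD600 <0.05. MIC is the mode of at least triplicates.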

[4] = tested on: Bacillus subtilis; assay: Decrease in rpsT gene expression in Bacillus subtilis W168 by microarray analysis; format: functional; how it was run: as §1
[5] = tested on: Bacillus subtilis; assay: Antibacterial activity against sigW and pspA gene-deficient Bacillus subtilis CU1065 mutant by liquid growth inhibition assay; format: functional; how it was run: as §2
[6] = tested on: Bacillus subtilis; assay: Antibacterial activity against mprF and pssA gene-deficient Bacillus subtilis CU1065 mutant by liquid growth inhibition assay; format: functional; how it was run: as §2
[7] = tested on: Bacillus subtilis; assay: Induction of murG gene expression in Bacillus subtilis W168 by microarray analysis; format: functional; how it was run: as §1
[8] = tested on: Bacillus subtilis; assay: Induction of yebC gene expression in Bacillus subtilis W168 by microarray analysis; format: functional; how it was run: as §1
[9] = tested on: Bacillus subtilis; assay: Decrease in ypeB gene expression in Bacillus subtilis W168 by microarray analysis; format: functional; how it was run: as §1
[10] = tested on: Bacillus subtilis; assay: Induction of yqjL gene expression in Bacillus subtilis W168 by microarray analysis; format: functional; how it was run: as §1
[11] = tested on: Bacillus subtilis; assay: Increase in yfiC gene expression in Bacillus subtilis W168 by microarray analysis
[12] = tested on: Bacillus subtilis; assay: Antibacterial activity against Bacillus subtilis CU1065 mutant by liquid growth inhibition assay; format: functional; how it was run: as §2
[13] = tested on: Bacillus subtilis; assay: Induction of ywrE gene expression in Bacillus subtilis W168 by microarray analysis; format: functional
How it was run: (§3)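 W168 cultures in Mueller-Hinton broth with 50 mg/liter Ca2+, 37°C with shaking, grown to mid-log phase (OD600 0.4) from a 1:1,000 overnight dilution. Split: one half given 1 μg/ml daptomycin for 20 min, the other left untreated. Total RNA from three biological replicates; cDNA labeled with Alexa Fluor 555 or 647 and hybridized 16 to 18 h at 42°C. Induction = treated/untreated signal intensity, duplicate spots on three arrays.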

[14] = tested on: Bacillus subtilis; assay: Antibacterial activity against pssA gene-deficient Bacillus subtilis CU1065 mutant by liquid growth inhibition assay; format: functional; how it was run: as §2
[15] = tested on: Bacillus subtilis; assay: Antibacterial activity against mprF and pspA gene-deficient Bacillus subtilis CU1065 mutant by liquid growth inhibition assay; format: functional; how it was run: as §2
[16] = tested on: Bacillus subtilis; assay: Decrease in lmrB gene expression in Bacillus subtilis W168 by microarray analysis; format: functional; how it was run: as §1
[17] = tested on: Bacillus subtilis; assay: Induction of yvrL gene expression in Bacillus subtilis W168 by microarray analysis; format: functional; how it was run: as §3
[18] = tested on: Bacillus subtilis; assay: Induction of yocH gene expression in Bacillus subtilis W168 by microarray analysis; format: functional; how it was run: as §1
[19] = tested on: Bacillus subtilis; assay: Antibacterial activity against ywnE gene-deficient Bacillus subtilis CU1065 mutant by liquid growth inhibition assay; format: functional; how it was run: as §2
[20] = tested on: Bacillus subtilis; assay: Antibacterial activity against des and pspA gene-deficient Bacillus subtilis W168 mutant by liquid growth inhibition assay
[21] = tested on: Bacillus subtilis; assay: Decrease in ywdE gene expression in Bacillus subtilis W168 by microarray analysis; format: functional; how it was run: as §1
[22] = tested on: Bacillus subtilis; assay: Induction of yxjI gene expression in Bacillus subtilis W168 by microarray analysis; format: functional; how it was run: as §3
[23] = tested on: Bacillus subtilis; assay: Antibacterial activity against sigX gene-deficient Bacillus subtilis CU1065 mutant by liquid growth inhibition assay; format: functional; how it was run: as §2
[24] = tested on: Bacillus subtilis; assay: Antibacterial activity against liaIH gene-deficient Bacillus subtilis W168 mutant by liquid growth inhibition assay; format: functional; how it was run: as §2
[25] = tested on: Bacillus subtilis; assay: Induction of ydaH gene expression in Bacillus subtilis W168 by microarray analysis; format: functional; how it was run: as §1
[26] = tested on: Bacillus subtilis; assay: Antibacterial activity against mprF and ugtP gene-deficient Bacillus subtilis CU1065 mutant by liquid growth inhibition assay; format: functional; how it was run: as §2
[27] = tested on: Bacillus subtilis; assay: Induction of yuaG gene expression in Bacillus subtilis W168 by microarray analysis; format: functional; how it was run: as §1
[28] = tested on: Bacillus subtilis; assay: Decrease in ywhE gene expression in Bacillus subtilis W168 by microarray analysis; format: functional; how it was run: as §1
[29] = tested on: Bacillus subtilis; assay: Antibacterial activity against pspA gene-deficient Bacillus subtilis CU1065 mutant by liquid growth inhibition assay; format: functional; how it was run: as §2
[30] = tested on: Bacillus subtilis; assay: Antibacterial activity against psd and mprF gene-deficient Bacillus subtilis CU1065 mutant by liquid growth inhibition assay; format: functional; how it was run: as §2
[31] = tested on: Bacillus subtilis; assay: Antibacterial activity against liaH, pspA and sigW gene-deficient Bacillus subtilis CU1065 mutant by liquid growth inhibition assay; format: functional; how it was run: as §2
[32] = tested on: Bacillus subtilis; assay: Induction of liaF gene expression in Bacillus subtilis W168 by microarray analysis; format: functional; how it was run: as §1
[33] = tested on: Bacillus subtilis; assay: Antibacterial activity against liaF gene-deficient Bacillus subtilis W168 mutant by liquid growth inhibition assay; format: functional; how it was run: as §2
[34] = tested on: Bacillus subtilis; assay: Antibacterial activity against sigXW gene-deficient Bacillus subtilis CU1065 double mutant by liquid growth inhibition assay; format: functional; how it was run: as §2
[35] = tested on: Bacillus subtilis; assay: Antibacterial activity against Bacillus subtilis W168 mutant by liquid growth inhibition assay; format: functional; how it was run: as §2
[36] = tested on: Bacillus subtilis; assay: Induction of liaH gene expression in Bacillus subtilis W168 by microarray analysis; format: functional; how it was run: as §1
[37] = tested on: Bacillus subtilis; assay: Antibacterial activity against Bacillus subtilis CU1065 harboring IPTG-induced pgsA by liquid growth inhibition assay; format: functional; how it was run: as §2
[38] = tested on: Bacillus subtilis; assay: Induction of rodA gene expression in Bacillus subtilis W168 by microarray analysis; format: functional; how it was run: as §1
[39] = tested on: Bacillus subtilis; assay: Decrease in yvcB gene expression in Bacillus subtilis W168 by microarray analysis; format: functional; how it was run: as §1
[40] = tested on: Bacillus subtilis; assay: Induction of liaG gene expression in Bacillus subtilis W168 by microarray analysis; format: functional; how it was run: as §1
[41] = tested on: Bacillus subtilis; assay: Decrease in yitI gene expression in Bacillus subtilis W168 by microarray analysis; format: functional; how it was run: as §1
[42] = tested on: Bacillus subtilis; assay: Antibacterial activity against liaH and pspA gene-deficient Bacillus subtilis CU1065 mutant by liquid growth inhibition assay; format: functional; how it was run: as §2
[43] = tested on: Bacillus subtilis; assay: Antibacterial activity against sigMWX and liaIH gene-deficient Bacillus subtilis CU1065 mutant by liquid growth inhibition assay; format: functional; how it was run: as §2
[44] = tested on: Bacillus subtilis; assay: Decrease in ydgK gene expression in Bacillus subtilis W168 by microarray analysis; format: functional; how it was run: as §1
[45] = tested on: Bacillus subtilis; assay: Decrease in fabHB gene expression in Bacillus subtilis W168 by microarray analysis; format: functional; how it was run: as §1
[46] = tested on: Bacillus subtilis; assay: Decrease in yvpB gene expression in Bacillus subtilis W168 by microarray analysis; format: functional; how it was run: as §1
[47] = tested on: Bacillus subtilis; assay: Induction of yuaF gene expression in Bacillus subtilis W168 by microarray analysis; format: functional; how it was run: as §1
[48] = tested on: Bacillus subtilis; assay: Decrease in yvzC gene expression in Bacillus subtilis W168 by microarray analysis; format: functional; how it was run: as §1
[49] = tested on: Bacillus subtilis; assay: Antibacterial activity against liaIH and mprF gene-deficient Bacillus subtilis W168 mutant by liquid growth inhibition assay; format: functional; how it was run: as §2
[50] = tested on: Bacillus subtilis; assay: Decrease in yxeQ gene expression in Bacillus subtilis W168 by microarray analysis; format: functional; how it was run: as §1

## CCCCCCCCCC(=O)N[C@@H](Cc1c[nH]c2ccccc12)C(=O)N[C@H](CC(N)=O)C(=O)N[C@@H](CC(=O)O)C(=O)N[C@@H]1C(=O)NCC(=O)N[C@@H](CCCN)C(=O)N[C@@H](CC(=O)O)C(=O)N[C@H](C)C(=O)N[C@@H](CC(=O)O)C(=O)NCC(=O)N[C@H](CO)C(=O)N[C@@H]([C@H](C)CC(=O)O)C(=O)N[C@@H](CC(=O)c2ccccc2N)C(=O)O[C@@H]1C
[1]
  fold change (FC): 0.4
[2]
  fold change (FC): 3.2
[3]
  MIC: 0.3 µg/mL (≈ 0.185 µM)
[4]
  fold change (FC): 0.5
[5]
  MIC: 0.8 µg/mL (≈ 0.494 µM)
[6]
  MIC: 0.9 µg/mL (≈ 0.555 µM)
[7]
  fold change (FC): 2.4
[8]
  fold change (FC): 3.6
[9]
  fold change (FC): 3.1
[10]
  fold change (FC): 7.8
[11]
  fold change (FC): 3.5
[12]
  MIC: 1 µg/mL (≈ 0.617 µM)
[13]
  fold change (FC): 2.1
[14]
  MIC: 1 µg/mL (≈ 0.617 µM)
[15]
  MIC: 0.5 µg/mL (≈ 0.309 µM)
[16]
  fold change (FC): 0.5
[17]
  fold change (FC): 535
[18]
  fold change (FC): 0.5
[19]
  MIC: 1 µg/mL (≈ 0.617 µM)
[20]
  MIC: 0.9 µg/mL (≈ 0.555 µM)
[21]
  fold change (FC): 9.9
[22]
  fold change (FC): 2.1
[23]
  MIC: 1 µg/mL (≈ 0.617 µM)
[24]
  MIC: 0.4 µg/mL (≈ 0.247 µM)
[25]
  fold change (FC): 6.2
[26]
  MIC: 0.6 µg/mL (≈ 0.37 µM)
[27]
  fold change (FC): 2
[28]
  fold change (FC): 0.4
[29]
  MIC: 1 µg/mL (≈ 0.617 µM)
[30]
  MIC: 0.9 µg/mL (≈ 0.555 µM)
[31]
  MIC: 0.2 µg/mL (≈ 0.123 µM)
[32]
  fold change (FC): 149
[33]
  MIC: 1 µg/mL (≈ 0.617 µM)
[34]
  MIC: 0.9 µg/mL (≈ 0.555 µM)
[35]
  MIC: 1 µg/mL (≈ 0.617 µM)
[36]
  fold change (FC): 1336
[37]
  MIC: 1 µg/mL (≈ 0.617 µM)
[38]
  fold change (FC): 2.7
[39]
  fold change (FC): 27
[40]
  fold change (FC): 283
[41]
  fold change (FC): 2.9
[42]
  MIC: 0.2 µg/mL (≈ 0.123 µM)
[43]
  MIC: 0.2 µg/mL (≈ 0.123 µM)
[44]
  fold change (FC): 0.5
[45]
  fold change (FC): 2.8
[46]
  fold change (FC): 14
[47]
  fold change (FC): 4.8
[48]
  fold change (FC): 26
[49]
  MIC: 0.2 µg/mL (≈ 0.123 µM)
[50]
  fold change (FC): 0.5

— ChEMBL document CHEMBL1649137, “Genetic analysis of factors affecting susceptibility of Bacillus subtilis to daptomycin” (2009)
